# Screens: PubChem, several laboratories
# STAT1 blocker: STAT1 signaling inhibitors, primary screen, cell-based, HTS, luciferase reporter | inhibition, % at 5.5 µM | 200,000 compounds, 0.35% hits | NIH 3T3 STAT1-luciferase reporter, IFN-gamma, luminescence;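 active = inhibition above a set limit, the mean inhibition across all tested compounds plus 3 SD, cut at about 34% in these data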;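 note: 0% = IFN-gamma with DMSO and 100% = IFN-gamma with 300 µM nifuroxazide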
# STAT3 inh-1: IL-6 driven STAT3 reporter inhibitors, primary screen, U3A cells, luciferase, luminescence, MLSCN library | inhibition, % at 5.5 µM | IL-6 STAT3-luciferase reporter; host cell line lacks STAT1 | 190,000 compounds, 0.89% hits | AID 862, 2007;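 active = inhibition above the mean inhibition across all screened compounds plus 3 SD, cut at about 44% in these data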;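 note: 0% = DMSO only wells and 100% = 100 µM nifuroxazide control wells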
# MT stabilizer: microtubule stabilizers in HeLa cells, primary screen, imaging, high-content imaging; HeLa tubulin immunostaining HCS, 24 h; share of cells brighter than vehicle mean+2SD; AID 2205, 2009; % tubulin-high responders, % at 10 µM; 200,000 compounds, 0.83% hits;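 active = plate Z-score above 3 for both tubulin-high and condensed-nucleus cell shares, with cell loss under 80%, at 10 µM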;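 note: anti alpha tubulin signal scored within the nucleus-defined area of each cell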
# STAT3 act: IL-6 driven STAT3 reporter potentiators, primary screen, U3A cells, luciferase, luminescence, MLSCN library; 190,000 compounds, 0.91% hits; activation (% of control), % at 5.6 µM; IL-6 STAT3-luciferase reporter; 100% = signal with IL-6 EC80 alone;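 active = activation above the screen-wide mean of compound activation plus 3 SD, cut at about 130% in these data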;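 note: 0% = background luminescence of wells with medium and substrate only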
#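 Detection: reporter luminescence signal / Assay system: STAT1-lacking human U3A cells, STAT3 luciferase reporter / Incubation: compound pre-incubation 1 h before IL-6, then 6 h stimulation at 37 °C / Control set: IL-6-only high control / Read-out: % activation relative to IL-6 control / Probe or stimulus: Interleukin-6, 33 ng/mL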
# b-catenin transl: modulators of beta-catenin nuclear translocation, primary screen, imaging, HeLa cells, immunofluorescence, high-content; nuclear translocation activity, % at 5 µM; 190,000 compounds, 0.3% hits;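 active = nuclear translocation activity above 50% at 5 µM, with a well cell count of 50 or more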;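 note: per-cell ratio of nuclear to cytoplasmic median beta-catenin stain intensity; plate controls were DMSO negative control for no effect and GSK-3 inhibitor IX positive control for full effect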
#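 Signal – beta-catenin immunofluorescence imaging with DAPI · Test system – human HeLa cell line · Dosing – 5 µM primary single dose, 0.1% DMSO, 0.02–20 µM confirmation series · Measure – % activation, nuclear-to-cytoplasmic median beta-catenin signal ratio per cell · Incubation – 24 h compound exposure at 37°C, 5% CO2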
# STAT3 inh-2: STAT3 reporter inhibitors, retest of hits, confirmation, U3A cells, luciferase, luminescence | shares compounds with STAT3 inh-1 | IL-6 STAT3 luciferase reporter; cell line lacks STAT1 | inhibition, % at 5.7 µM | 1,200 compounds, 45% hits | AID 1265, 2008;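 active = inhibition above the hit cutoff computed for the primary STAT3 screen, cut at about 44% in these data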;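 note: 0% = IL-6 plus DMSO and 100% = IL-6 plus nifuroxazide control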
# NFkB inh 2: NF-kB reporter inhibitors in human cells, confirmation, counter-screen for STAT3 inhibitor project, cell-based, HEK293T, luciferase, TNF-alpha stimulus | shares compounds with STAT3 inh-1 | TNF-alpha induced | inhibition, % at 5.7 µM | 1,200 compounds, 36% hits;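 active = inhibition above the mean of solvent-only control wells plus 3 SD, cutoff set per campaign, cut at about 13% in these data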;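 note: 0% = TNF-alpha with DMSO and 100% = TNF-alpha with MG high control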
# STAT1 inh 2: STAT1 reporter inhibitors, IFN-gamma induced, confirmation, counter-screen for STAT3 inhibitor project, cell-based, NIH 3T3, luciferase luminescence; shares compounds with STAT3 inh-1; NIH 3T3 STAT1-luciferase reporter; inhibition, % at 5.7 µM; 1,200 compounds, 27% hits;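 active = inhibition above the mean plus 3 SD of solvent-only control wells, limit set per screening run, cut at about 16% in these data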;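 note: 0% = DMSO with IFN-gamma and 100% = nifuroxazide control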
# Active calls of the source: *; nt = no result given. Only some compounds are listed: those with a hit (about 2.4% of all), similar ones and a draw of the others.
SMILES,STAT1 blocker,STAT3 inh-1,MT stabilizer,STAT3 act,b-catenin transl,STAT3 inh-2,NFkB inh 2,STAT1 inh 2
CC(=O)Nc1ccc(S(=O)(=O)Nc2nc3ccccc3nc2N2CCCCCC2)cc1,1,-3,1,105,-2,nt,nt,nt
O=C(O)COc1ccccc1/C=N/NC(=O)c1cc2ccccc2cc1O,nt,nt,nt,nt,2,nt,nt,nt
CCOc1ccc(C(=O)Nc2ccc(NC(=O)c3ccco3)c(Cl)c2)cc1Cl,5,24,3,80,nt,nt,nt,nt
Oc1ccc(-c2nnc(-c3ccc(O)cc3)nn2)cc1,5,51*,3,60,nt,62*,11,5
CCOC(=O)N1CCC2(CC1)C(C#N)=C(N)OC1=C2C(=O)CC(C)C1 (stereo unspecified),4,3,2,99,0,nt,nt,nt
O=C(Nc1ccc(Cl)cc1)ON=C1CCCC1,-19,-3,4,102,4,nt,nt,nt
COc1ccc(N=C/C=C2\C=C(c3ccccc3)OC(C)(C)O2)cc1,16,48*,2,63,nt,8,5,7
O=C(N/N=C/c1cccc(C(F)(F)F)c1)c1cc2c(s1)-c1ccccc1CC2,-5,-4,14,108,2,nt,nt,nt
O=C(Nc1ncc2c(n1)-c1ccccc1CC2)C1CC1,1,45*,3,66,-1,26,2,-2
Cc1ccccc1-c1nn(-c2ccc(F)cc2F)cc1CNC1CC1,5,12,3,94,-2,nt,nt,nt
CCc1ccc(NC(=O)c2ccccc2NC(=O)C2CCCO2)cc1 (stereo unspecified),-18,-13,1,116,nt,nt,nt,nt
Cn1c(=O)c2c(nc(NCC3CCCO3)n2Cc2cccc(Br)c2)n(C)c1=O (stereo unspecified),0,-5,4,107,nt,nt,nt,nt
CN(C)c1ccc(N/C=C/C(=O)c2ccco2)cc1,31,60*,2,53,nt,25,25*,-22
COc1ccc(N(C(C)C(=O)N2CCC(Cc3ccccc3)CC2)S(C)(=O)=O)cc1 (stereo unspecified),26,50*,2,58,2,46*,9,21*
O=Cc1ccc(OC(=O)c2cccnc2)cc1,0,0,5,104,-3,nt,nt,nt
O=c1c2sc(-c3ccccc3)cc2nc2n1CCC2,-7,49*,4,61,-1,33,-11,-76
O=C(Nc1ccccc1)c1nsnc1C(=O)Nc1ccccc1,-16,20,5,86,1,nt,nt,nt
CC1CCC2C(=O)N(c3ccc(Cc4ccncc4)cc3)C(=O)C2C1 (stereo unspecified),32,74*,2,38,-1,70*,23*,21*
CC(NCc1ccccc1Cl)C(=O)Nc1ccc(C#N)cc1 (stereo unspecified),6,9,9,94,-1,nt,nt,nt
COc1ccc(C(=O)c2ccc(CC(=O)O)s2)cc1,21,23,2,86,-1,nt,nt,nt
CNc1ccc(Br)cc(C(=O)/C=C/c2ccc(OC)cc2OC)c1=O,3,-1,4,104,-4,nt,nt,nt
CC(C)CC1(C)NC(=O)N(CC(=O)Nc2cccc(S(=O)(=O)N(C)c3ccccc3)c2)C1=O (stereo unspecified),7,7,2,102,-2,nt,nt,nt
Cc1nc2ccc(-c3nc4ccccc4[nH]3)cc2[nH]1,-26,46*,2,64,0,9,-11,-87
O=C(Nc1ccc(S(=O)(=O)N2CCCC2)cc1)c1ccc(CN2CCc3ccccc3C2)cc1,21,82*,6,29,2,85*,34*,2
O=C(COc1ccc(Cl)cc1Cl)Nc1ccc(Cl)cn1,-43,66*,3,48,0,33,-22,-94
SMILES,STAT1 blocker,STAT3 inh-1,MT stabilizer,STAT3 act,b-catenin transl,STAT3 inh-2,NFkB inh 2,STAT1 inh 2
COc1ccc(-c2nc3ncnn3cc2C)cc1F,-3,4,3,102,2,nt,nt,nt
COc1ccccc1CN(C)CC(=O)Nc1ccccc1-c1ccccc1,6,-1,3,109,1,nt,nt,nt
O=C(Nc1ccc(-c2nc3ccccc3[nH]2)cc1)C1CCCO1 (stereo unspecified),14,68*,1,46,nt,30,-14,-66
Cc1cc(C(=O)COc2cccnc2[N+](=O)[O-])c(C)n1-c1ccccc1,5,60*,3,50,0,21,11,-39
CCCCNS(=O)(=O)c1ccc(S(=O)(=O)NCc2ccncc2)cc1,25,54*,2,57,3,35,-3,19*
Nc1nnc(SCC(=O)c2ccco2)s1,2,-2,2,105,0,nt,nt,nt
O=c1nc2ccccc2c2n1CC(CN1CCN(C(c3ccccc3)c3ccccc3)CC1)N2 (stereo unspecified),-9,6,3,100,-1,nt,nt,nt
COc1ccc(CNc2cc(C)nc3ncnn23)c(OC)c1,13,67*,4,45,nt,52*,17*,17*
COc1ccc(S(=O)(=O)Nc2ccccc2C)cc1,0,0,35,107,-7,nt,nt,nt
Nc1nn(-c2cccc(F)n2)cc1-c1ccc(Cl)cc1,19,58*,2,53,0,14,-25,-138
O/N=C1/C2C3C(Br)C4C5CC(C1C53)C24 (stereo unspecified),-1,-1,2,100,nt,nt,nt,nt
Cc1ccc2nc(-c3cccc(N)c3)oc2c1,20,55*,1,57,-6,17,-10,-110
Cc1cc(/C=C2/C(=O)N(C)C(=S)N2C)ccc1N1CCCC1,-81,-24,1,132,2,nt,nt,nt
CCOc1ccc(OCc2ccc(C(=O)OCc3ccccn3)o2)cc1,9,46*,4,65,-2,15,-20,-19
COc1cc(C)c(Br)cc1S(=O)(=O)NCc1ccncc1,26,61*,3,51,2,58*,20*,18*
Cn1nnnc1SCc1nc2scc(-c3ccccc3)c2c(=O)[nH]1,nt,nt,nt,nt,-5,nt,nt,nt
O=C(NCc1ccccc1)c1cccc(COc2ccc3c(c2)CCC3)c1,15,56*,4,52,0,45*,34*,27*
Fc1ccccc1/C=C/c1ccc2ccccc2n1,5,72*,3,40,0,36,30*,-15
O=C(c1ccc2c(=O)n(-c3ccccc3)c(=S)[nH]c2c1)N1CCCCC1,26,47*,4,63,0,51*,14*,25*
CCN(CC)CCCNC(=S)N(Cc1cccnc1)Cc1cc2cc(C)ccc2[nH]c1=O,nt,nt,nt,nt,-1,nt,nt,nt
N#Cc1ccc(/C=N/N=C(N)N)cc1,-1,10,2,96,-3,nt,nt,nt
